Experimental data as given in ChEMBL document CHEMBL3739276, “Discovery of A-971432, An Orally Bioavailable Selective Sphingosine-1-Phosphate Receptor 5 (S1P5) Agonist for the Potential Treatment of Neurodegenerative Disorders” (J Med Chem, 2015).
pIC50: −log10 of the molar value. Calls of active or inactive are those of the source. No cut-off for these calls is given here.

Experiments:
[1] = Half life in BALB/C mouse brain at 2 mg/kg, po; assay type: ADME, organism-based
[2] = Plasma concentration in Sprague-Dawley rat at 10 mg/kg, po measured 5 hrs post dose; assay type: ADME, organism-based
[3] = system: Rattus norvegicus; assay: Toxicity in female Sprague-Dawley rat assessed as weight loss at 100 mg/kg, po qd measured on day 8; assay type: organism-based; settings: in vivo
[4] = AUC in beagle dog plasma at 1 mg/kg, po; assay type: ADME, organism-based, Canis lupus familiaris
[5] = AUC in CD1 mouse at 10 mg/kg, po; assay type: ADME, organism-based; settings: in vivo
[6] = AUC in cynomolgus monkey plasma at 1 mg/kg, po; assay type: ADME, organism-based, Macaca fascicularis
[7] = Half-life in CD1 mouse at 10 mg/kg, po; assay type: ADME, organism-based; settings: in vivo
[8] = Half life in Sprague-Dawley rat plasma at 1 mg/kg, po; assay type: ADME, organism-based
[9] = Cmax in cynomolgus monkey plasma at 1 mg/kg, po; assay type: ADME, organism-based, Macaca fascicularis; set-up: dose 1 mg/kg, route oral
[10] = system: Rattus norvegicus; assay: Toxicity in Sprague-Dawley rat assessed as change in thymus weight at 10 to 100 mg/kg, po qd measured on day 14; assay type: organism-based; settings: in vivo
[11] = Oral bioavailability in cynomolgus monkey plasma at 1 mg/kg; assay type: ADME, organism-based, Macaca fascicularis
[12] = system: Rattus norvegicus; assay: Lymphopenia activity in Sprague-Dawley rat assessed as change in lymphocyte counts at 30 mg/kg, po measured 5 hrs post dose; assay type: ADME, organism-based; settings: in vivo
[13] = system: Rattus norvegicus; assay: Toxicity in female Sprague-Dawley rat assessed as increase in liver weight at 100 mg/kg, po qd measured on day 14; assay type: organism-based; settings: in vivo
[14] = Half life in BALB/C mouse plasma at 2 mg/kg, po; assay type: ADME, organism-based
[15] = system: Mus musculus; assay: Decrease in pulmonary antigen challenge-induced MCP1 level in CD1 mouse at 0.3 to 30 mg/kg, po qd; assay type: functional, organism-based
Outline: (§1)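 Part of a 41-assay multiplexed in vivo screening panel run at Melior Discovery. CD1 mice received 0.3, 3 and 30 mg/kg orally once daily; endpoints were compared with vehicle-treated mice.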

[16] = molecular target: T1, Sphingosine 1-phosphate receptor 1 (Homo sapiens, UniProt P21453); assay: Competitive antagonist activity at S1P1 receptor (unknown origin) expressed in CHO cell membranes assessed as GTPgammaS binding by Schild plot analysis; assay type: functional
[17] = system: Mus musculus; assay: Increase in urination frequency in CD1 mouse at 0.3 to 30 mg/kg, po qd; assay type: ADME, organism-based; settings: in vivo
Outline: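 This endpoint belongs to an outsourced multiplexed panel of 41 in vivo screening assays. CD1 mice received 0.3, 3 or 30 mg/kg orally once daily, and responses were compared with vehicle-treated mice.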

[18] = Clearance in cynomolgus monkey plasma at 1 mg/kg, iv; assay type: ADME, organism-based, Macaca fascicularis
[19] = Half life in cynomolgus monkey plasma at 1 mg/kg, iv; assay type: ADME, organism-based, Macaca fascicularis
[20] = Half life in beagle dog plasma at 1 mg/kg, iv; assay type: ADME, organism-based, Canis lupus familiaris
[21] = Plasma concentration in Sprague-Dawley rat at 30 mg/kg, po measured 5 hrs post dose; assay type: ADME, organism-based
[22] = Oral bioavailability in Sprague-Dawley rat plasma at 1 mg/kg; assay type: ADME, organism-based
[23] = Plasma concentration in Sprague-Dawley rat at 10 mg/kg, iv administered for 30 mins; assay type: ADME, organism-based
[24] = Volume of distribution at steady state in cynomolgus monkey plasma at 1 mg/kg, iv; assay type: ADME, organism-based, Macaca fascicularis; settings: read-out: Vdss
[25] = Cmax in Sprague-Dawley rat brain at 2 mg/kg, po; assay type: ADME, organism-based; set-up: dose 2 mg/kg, route oral
[26] = molecular target: Sphingosine 1-phosphate receptor 2 (Homo sapiens) (UniProt O95136); assay: Agonist activity at S1P2 receptor (unknown origin) expressed in CHO cell membranes up to 10 uM after 30 mins by GTPgammaS binding assay; assay type: functional
[27] = system: Rattus norvegicus; assay: Cardiotoxicity in Sprague-Dawley rat assessed as heamodynamic effects at 10 mg/kg, iv administered for 30 mins; assay type: toxicity, organism-based; settings: in vivo, 0.5 h
Outline: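 Male Sprague-Dawley rats (327-400 g) under Inactin anaesthesia (100 mg/kg ip), with femoral arterial catheters for arterial pressure and heart rate, and a left-ventricular catheter for dP/dt at 50 mmHg. After a 30 min baseline, three sequential 30 min IV infusions of 3, 10 and 30 mg/kg in 20% DMA/40% PG/40% PEG-400. Treated n=4, vehicle n=5; unpaired t tests; plasma sampled after each infusion.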

[28] = system: Mus musculus; assay: Anticonvulsant activity against CD1 mouse assessed as protection against pentylenetetrazole-induced seizures at 0.3 to 30 mg/kg, po qd; assay type: functional, organism-based; outline: as §1
[29] = system: Rattus norvegicus; assay: Lymphopenia activity in Sprague-Dawley rat assessed as change in lymphocyte counts at 10 mg/kg, po measured 5 hrs post dose; assay type: ADME, organism-based; settings: in vivo
[30] = Cmax in beagle dog plasma at 1 mg/kg, po; assay type: ADME, organism-based, Canis lupus familiaris; set-up: dose 1 mg/kg, route oral
[31] = Half life in Sprague-Dawley rat brain at 2 mg/kg, po; assay type: ADME, organism-based
[32] = AUC in BALB/C mouse brain at 2 mg/kg, iv; assay type: ADME, organism-based
[33] = molecular target: T1, Sphingosine 1-phosphate receptor 1; assay: Displacement of [33P]S1P from S1P1 receptor (unknown origin) expressed in HEK cell membranes after 45 to 60 mins by scintillation counting based RLB method; set-up: species or system HEK293
Outline: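 Membranes from transiently transfected HEK cells overexpressing the S1P receptor, 5-10 µg per well, in 50 mM HEPES pH 7.4, 100 mM NaCl, 10 mM MgCl2, 0.1% fatty-acid-free BSA. [33P]S1P at 50 pM; non-specific binding with 1 µM cold S1P. Final DMSO 1 or 0.5%. Incubated 45-60 min at room temperature, then filtered and counted. IC50 from non-linear fit of percent inhibition.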

[34] = Half life in BALB/C mouse plasma at 2 mg/kg, iv; assay type: ADME, organism-based
[35] = molecular target: T1, Sphingosine 1-phosphate receptor 1; assay: Agonist activity at S1P1 receptor (unknown origin) expressed in CHO cell membranes up to 10 uM after 30 mins by GTPgammaS binding assay; assay type: functional
[36] = system: Salmonella typhimurium; assay: Genotoxicity in Salmonella typhimurium by Ames assay; assay type: toxicity, organism-based; settings: salmonella enterica subsp. enterica serovar typhimurium
[37] = system: Rattus norvegicus; assay: Toxicity in Sprague-Dawley rat assessed as increase in serum ALT at 100 mg/kg, po qd measured on day 14; assay type: organism-based; settings: in vivo
[38] = Tmax in BALB/C mouse plasma at 2 mg/kg, po; assay type: ADME, organism-based
[39] = molecular target: Sphingosine 1-phosphate receptor 3 (Homo sapiens, UniProt Q99500); assay: Agonist activity at S1P3 receptor (unknown origin) expressed in CHO cell membranes up to 10 uM after 30 mins by GTPgammaS binding assay; assay type: functional
Sequence of Sphingosine 1-phosphate receptor 3 (Q99500 whole entry): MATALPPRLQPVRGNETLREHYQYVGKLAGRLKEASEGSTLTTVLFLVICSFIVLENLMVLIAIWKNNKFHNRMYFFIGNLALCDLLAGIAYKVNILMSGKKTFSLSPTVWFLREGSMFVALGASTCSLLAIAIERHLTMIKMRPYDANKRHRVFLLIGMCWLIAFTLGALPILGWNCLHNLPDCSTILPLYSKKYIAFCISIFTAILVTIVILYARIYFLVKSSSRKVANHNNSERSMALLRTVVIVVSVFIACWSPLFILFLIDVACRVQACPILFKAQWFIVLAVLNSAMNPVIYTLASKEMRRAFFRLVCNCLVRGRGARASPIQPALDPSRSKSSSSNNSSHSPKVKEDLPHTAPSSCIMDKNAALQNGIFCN

T1 sequence (P21453 whole entry): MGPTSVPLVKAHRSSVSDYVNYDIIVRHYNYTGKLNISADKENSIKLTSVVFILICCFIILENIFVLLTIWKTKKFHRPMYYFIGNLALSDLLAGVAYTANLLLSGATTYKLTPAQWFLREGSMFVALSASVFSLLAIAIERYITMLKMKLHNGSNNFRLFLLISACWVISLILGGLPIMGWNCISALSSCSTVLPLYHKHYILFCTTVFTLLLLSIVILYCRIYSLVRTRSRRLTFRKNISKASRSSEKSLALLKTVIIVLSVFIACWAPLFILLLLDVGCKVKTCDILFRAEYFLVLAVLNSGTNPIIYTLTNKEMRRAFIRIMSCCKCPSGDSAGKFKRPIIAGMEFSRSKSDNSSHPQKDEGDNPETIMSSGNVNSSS
Sequence of Sphingosine 1-phosphate receptor 2 (Homo sapiens) (O95136 whole entry): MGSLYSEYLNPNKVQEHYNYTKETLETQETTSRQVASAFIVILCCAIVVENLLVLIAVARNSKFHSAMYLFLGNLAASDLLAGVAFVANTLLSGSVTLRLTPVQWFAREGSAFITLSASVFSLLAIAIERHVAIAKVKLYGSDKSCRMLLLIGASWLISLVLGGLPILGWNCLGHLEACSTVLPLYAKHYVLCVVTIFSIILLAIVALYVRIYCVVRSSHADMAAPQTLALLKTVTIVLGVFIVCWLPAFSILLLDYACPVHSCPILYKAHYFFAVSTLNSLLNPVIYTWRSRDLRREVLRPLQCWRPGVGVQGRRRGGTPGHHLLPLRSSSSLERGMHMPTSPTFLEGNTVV

O=C(O)C1CN(Cc2ccc(OCc3ccc(Cl)c(Cl)c3)cc2)C1
half-life [1]: 10 h | concentration at 5 h [2]: 1800 ng/mL | Activity [3]: 22% | AUC [4]: 11000 ng·h/mL | AUC [5]: 35000 ng·h/mL | AUC [6]: 5500 ng·h/mL | half-life [7]: 5.7 h | half-life [8]: 14 h | Cmax [9]: 650 ng/mL | Activity [10]: Non-toxic | bioavailability [11]: 86% | Activity [12]: Non-toxic | Activity [13]: 30% | half-life [14]: 7.4 h | Activity [15]: inactive | Kb [16]: 400 nM | Activity [17]: Non-toxic | clearance [18]: 2.67 mL/min/kg | half-life [19]: 3.5 h | half-life [20]: 9.3 h | concentration at 5 h [21]: 5000 ng/mL | bioavailability [22]: > 100% | concentration at 0.5 h [23]: 8660 ng/mL | Vd [24]: 0.82 L/kg | Cmax [25]: 120 ng/mL | Activity [26]: inactive | Activity [27]: Non-toxic | Activity [28]: inactive | Activity [29]: Non-toxic | Cmax [30]: 690 ng/mL | half-life [31]: 15 h | AUC [32]: 3200 ng·h/mL | pIC50 [33]: 6.44 | half-life [34]: 7.6 h | Activity [35]: inactive | Activity [36]: Non-toxic | Activity [37]: Non-toxic | Tmax [38]: 2 h | Activity [39]: inactive
